Measurements of several laboratories.
Compare with care: the assays were run in different laboratories.
Target: Casein kinase I isoform gamma-3 (CSNK1G3, Homo sapiens, UniProt Q9Y6M4)

SMILES	effect on	action	method	tested at	quantity	result
Cn1cc(-c2cccc(N3CCc4c(sc5c4CC(C)(C)C5)C3=O)c2CO)cc(Nc2ccncn2)c1=O	enzyme activity	inhibitor		1 µM	inhibition	-1%
Cc1nn(C)cc1-c1nc2c(N3CCN(Cc4ccc(Cl)cc4)CC3)c(Cl)cnc2[nH]1	binding		competition with immobilised ligand	1 µM	remaining binding	100%
Cn1cncc1[C@@](O)(COc1ccc(C#N)cc1-c1ccc(OC(F)(F)F)cc1)c1ccc(C#N)cc1	cell-free assay		competition with immobilised ligand	1 µM	remaining binding	100%
COc1cc(Nc2ncc(F)c(Nc3ccc4c(n3)NC(=O)C(C)(C)O4)n2)cc(OC)c1OC	binding		competition with immobilised ligand	10 µM	inhibition	0%
O=c1[nH]c2ccccc2n1C1CCN(Cc2ccc(-c3[nH]c4cc5ncnc5cc4nc3-c3ccccc3)cc2)CC1	cell-free assay			0.5 µM	remaining signal	96.5%
Cn1cc(-c2cc(F)cc(N3CCn4c(cc5c4CCCC5)C3=O)c2CO)cc(Nc2ccc(N3CCN(C4COC4)CC3)cn2)c1=O	enzyme activity	inhibitor		0.1 µM	inhibition	7%
N#CC1(c2ccccn2)CCN(Cc2cc(C(=O)O)c(=O)n3ccccc23)CC1	cell-free assay		competition with immobilised ligand	1 µM	remaining binding	93%
CC(C)(C)c1cc(C=C(C#N)C#N)cc(Br)c1O	enzyme activity	inhibitor		0.5 µM	remaining activity	85.8%
COc1ncccc1-c1cnn2ccc(N3CCN(C(=O)OC(C)C)CC3)nc12	binding		competition with immobilised ligand	1 µM	remaining binding	92%
